Columns and labels:
[1] = tested on: 3T3-L1; assay: In vitro glucose transport activity in 3T3-LI adipocytes at 10 uM concentration.; assay type: functional, Mus musculus
In short: (§1)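 Differentiated 3T3-L1 adipocytes, no added insulin, treated in triplicate for 18 h with compound at 3, 10 or 30 µM. Glucose transport expressed as % (relative to untreated); values are means of triplicate runs, significance by one-tailed independent Student's t-test.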

[2] = tested on: 3T3-L1; assay: In vitro glucose transport activity in 3T3-LI adipocytes at 3 uM concentration.; assay type: functional, Mus musculus; in short: as §1
[3] = tested on: 3T3-L1; assay: In vitro glucose transport activity in 3T3-LI adipocytes at 30 uM concentration.; assay type: functional, Mus musculus; in short: as §1
[4] = tested on: Mus musculus; assay: Change in plasma glucose levels measured in genetically altered obese diabetic mice(db/db) at 100 mg/kg at 3 hr postdose; assay type: functional
[5] = tested on: Mus musculus; assay: Change in plasma glucose levels measured in genetically altered obese diabetic mice(db/db) at 100 mg/kg at 24 hr postdose; assay type: functional
[6] = tested on: Mus musculus; assay: Food intake measured in genetically altered obese diabetic mice(db/db) at 100 mg/kg dose; assay type: functional
In short: (§2)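 Obese diabetic C57BL/KS-db/db mice, single dose at t = 0, n = 8 per group (n = 5 for parent compound). Body weight recorded per mouse at 0 and 24 h; food intake reported as g/mouse/day. Vehicle used as negative control, metformin as positive control.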

[7] = tested on: Mus musculus; assay: Mean body weight measured in genetically altered obese diabetic mice(db/db) at 100 mg/kg at 0 hr postdose; assay type: functional; in short: as §2
[8] = tested on: Mus musculus; assay: Mean body weight measured in genetically altered obese diabetic mice(db/db) at 100 mg/kg at 24 hr postdose; assay type: functional; in short: as §2
[9] = tested on: Mus musculus; assay: Food intake measured in genetically altered obese diabetic mice(db/db) at 100 mg/kg dose; 6 animals died; assay type: functional
[10] = tested on: Mus musculus; assay: Mean body weight measured in genetically altered obese diabetic mice(db/db) at 30 mg/kg at 0 h postdose; assay type: functional; in short: as §2
[11] = tested on: Mus musculus; assay: Mean body weight measured in genetically altered obese diabetic mice(db/db) at 30 mg/kg at 24 h postdose; assay type: functional; in short: as §2
[12] = tested on: Mus musculus; assay: Change in plasma glucose levels measured in genetically altered obese diabetic mice(db/db) at 30 mg/kg at 24 hr postdose; assay type: functional
[13] = tested on: Mus musculus; assay: Change in plasma glucose levels measured in genetically altered obese diabetic mice(db/db) at 30 mg/kg at 3 hr postdose; assay type: functional
[14] = tested on: Mus musculus; assay: Food intake measured in genetically altered obese diabetic mice(db/db) at 30 mg/kg dose; assay type: functional; in short: as §2
[15] = tested on: Mus musculus; assay: Food intake measured in genetically altered obese diabetic mice(db/db) at 100 mg/kg dose; 2 animals died; assay type: functional
[16] = tested on: Mus musculus; assay: Mean body weight measured in genetically altered obese diabetic mice(db/db) at 30 mg/kg at 0 hr postdose; assay type: functional; in short: as §2
[17] = tested on: Mus musculus; assay: Mean body weight measured in genetically altered obese diabetic mice(db/db) at 30 mg/kg at 24 hr postdose; assay type: functional; in short: as §2

Structure (SMILES) | Glucose transport [1] | Glucose transport [2] | Glucose transport [3] | Change [4] | Change [5] | Food intake [6] | Mean body weight [7] | Mean body weight [8] | other results
C[n+]1c2ccccc2c(Cl)c2[nH]c3cccc(F)c3c21.[Cl-] | 457% | 143% | 6.4% |  |  |  |  |  | 
C[n+]1c2ccc(F)cc2c(Oc2ccccc2)c2[nH]c3ccccc3c21.[Cl-] | 207% | 140% | 0.39% | -11.8% | -7.5% | 1.6 g mouse-1 day-1 | 46.6 g mouse-1 | 45.2 g mouse-1 | 
C[n+]1c2ccc(F)cc2c(Cl)c2[nH]c3ccccc3c21.[Cl-] | 224% | 142% | 3.3% |  |  |  |  |  | 
COc1cccc2cc3[nH]c4ccccc4c3[n+](C)c12.[Cl-] | 486% | 237% | 543% | -8.3% | -58.3% | 2 g mouse-1 day-1 | 38.4 g mouse-1 | 37.1 g mouse-1 | 
CCCC[n+]1c2ccccc2cc2[nH]c3ccccc3c21.[Cl-] | 868% | 561% | 490% | -33.8% | -2.2% |  | 45.8 g mouse-1 | 45.8 g mouse-1 | Food intake [9]: 2.6 g mouse-1 day-1; Mean body weight [10]: 38.7 g mouse-1; Mean body weight [11]: 38.6 g mouse-1; Change [12]: -22%; Change [13]: 4%; Food intake [14]: 6 g mouse-1 day-1
C[n+]1c2ccc(F)cc2c(-c2ccccc2)c2[nH]c3ccccc3c21.[Cl-] | 215% | 281% | 116% | -11.2% | -4.9% | 5.1 g mouse-1 day-1 | 40.5 g mouse-1 | 40.4 g mouse-1 | 
C[n+]1c2ccccc2cc2[nH]c3ccccc3c21.[I-] [CRYPTOLEPTINE IODIDE] | 163% | 134% | 287% |  |  |  |  |  | 
C[n+]1c2ccccc2cc2[nH]c3cc(Cl)c(Br)cc3c21.[Cl-] | 127% | 104% | 0.1% | -33% | -18.9% | 2.8 g mouse-1 day-1 | 45.5 g mouse-1 | 44.6 g mouse-1 | 
[Cl-].c1ccc(C[n+]2c3ccccc3cc3[nH]c4ccccc4c32)cc1 | 781% | 611% | 161% | -15% | -20% | 5.1 g mouse-1 day-1 | 39.3 g mouse-1 | 38.9 g mouse-1 | 
CC[n+]1c2ccccc2cc2[nH]c3ccccc3c21.[Cl-] | 228% | 197% | 404% | -23.2% | -26.5% |  | 44.6 g mouse-1 | 43.3 g mouse-1 | Food intake [15]: 1 g mouse-1 day-1; Change [12]: -4.1%; Change [13]: -7.7%; Food intake [14]: 5.1 g mouse-1 day-1; Mean body weight [16]: 41.7 g mouse-1; Mean body weight [17]: 41.2 g mouse-1
C[n+]1c2ccccc2c(I)c2[nH]c3c(F)cccc3c21.[Cl-] | 255% | 129% | 0.1% | 19.9% | -32.9% | 0.7 g mouse-1 day-1 | 43.4 g mouse-1 | 41.4 g mouse-1 | 
COC(=O)c1c2ccccc2[n+](C)c2c3ccccc3n(C)c12.[I-] | 207% | 155% | 260% |  |  |  |  |  | 
C[n+]1c2ccc(Cl)cc2c(Cl)c2[nH]c3ccccc3c21.[Cl-] | 138% | 108% | 215% |  |  |  |  |  | 
C[n+]1c2ccccc2c(Sc2ccc(Cl)cc2)c2oc3ccccc3c21.O=S(=O)([O-])C(F)(F)F | 142% | 118% | 141% |  |  |  |  |  | 
C[n+]1c2ccccc2c(Cl)c2[nH]c3ccc(-c4ccccc4)cc3c21.[Cl-] | 190% | 122% | 16% |  |  |  |  |  | 
C[n+]1c2ccccc2c(Cl)c2oc3ccccc3c21.O=S(=O)([O-])C(F)(F)F | 114% | 119% | 107% | -17.9% | -20.8% | 4.9 g mouse-1 day-1 | 40.6 g mouse-1 | 41.1 g mouse-1 | 
C[n+]1c2ccc(F)cc2cc2[nH]c3ccccc3c21.[Cl-] | 360% | 253% | 443% | -42.5% | -34.5% | 0.5 g mouse-1 day-1 | 43.8 g mouse-1 | 41.9 g mouse-1 | 
Fc1ccc(C[n+]2c3ccccc3cc3[nH]c4ccccc4c32)cc1.[Cl-] | 248% | 168% | 323% | -36.3% | -9.7% | 3.1 g mouse-1 day-1 | 40.2 g mouse-1 | 39 g mouse-1 | 
COC(=O)c1c2ccccc2[n+](C)c2c1[nH]c1ccccc12.[I-] | 159% | 63% | 371% |  |  |  |  |  | 
C[n+]1c2cccc(Cl)c2c(Cl)c2[nH]c3ccccc3c21.[Cl-] | 282% | 120% | 352% |  |  |  |  |  | 
C[n+]1c2ccccc2c(Cl)c2[nH]c3ccccc3c21.[Cl-] | 101% | 107% | 0.33% |  |  |  |  |  | 
C[n+]1c2c(c(Sc3ccc(Cl)cc3)c3ccccc31)Cc1ccccc1-2.O=S(=O)([O-])C(F)(F)F | 110% | 108% | 122% |  |  |  |  |  | 
C[n+]1c2ccc(F)cc2c(Sc2ccc(Cl)cc2)c2[nH]c3ccccc3c21.[Cl-] | 154% | 128% | 13% |  |  |  |  |  | 
C[n+]1c2c(c(Cl)c3ccccc31)Cc1ccccc1-2.O=S(=O)([O-])C(F)(F)F | 119% | 125% | 297% |  |  |  |  |  | 
C[n+]1c2ccccc2c(I)c2[nH]c3ccc(F)cc3c21.[Cl-] | 117% | 115% | 0.92% | -33.1% | -13.2% | 2.7 g mouse-1 day-1 | 42.2 g mouse-1 | 41.8 g mouse-1 | 
C[n+]1c2ccccc2c(Cl)c2sc3ccccc3c21.O=S(=O)([O-])C(F)(F)F | 100% | 96% | 110% |  |  |  |  |  | 
C[n+]1c2ccccc2c(Cl)c2[nH]c3cc(F)ccc3c21.[Cl-] | 159% | 107% | 6% |  |  |  |  |  | 
C[n+]1c2ccc(F)cc2c(Nc2ccccc2)c2[nH]c3ccccc3c21.[Cl-] | 208% | 325% | 0.9% | -10.5% | -10.7% | 3.2 g mouse-1 day-1 | 44.8 g mouse-1 | 44.2 g mouse-1 | 
C[n+]1c2ccccc2cc2[n-]c3ccccc3c21.Cl [CRYPTOLEPINE HYDROCHLORIDE] | 305% | 148% | 359% | -16.4% | -43.1% | 0.9 g mouse-1 day-1 | 41 g mouse-1 | 39.8 g mouse-1 | 

Source: ChEMBL document CHEMBL1131580, “Antihyperglycemic activities of cryptolepine analogues: an ethnobotanical lead structure isolated from Cryptolepis sanguinolenta” (1998)
